Assay results: ChEMBL document CHEMBL1143612, “Combinatorial optimization of isatin-beta-thiosemicarbazones as anti-poxvirus agents” (J Med Chem, 2005)

Tests used:
HFF [1] = experiment: Effective concentration required to inhibit vaccinia virus plaque formation in human foreskin fibroblast (HFF) cells; assay type: functional, cell-based
HFF [2] = experiment: Ratio of Effective concentration to inhibit vaccinia virus plaque formation to that of half maximal cytotoxic concentration in human foreskin fibroblast (HFF) cells; assay type: functional
HFF [3] = experiment: Effective concentration required to inhibit cowpox virus plaque formation in human foreskin fibroblast (HFF) cells; assay type: functional, cell-based
HFF [4] = experiment: Ratio of Effective concentration to inhibit cowpox virus plaque formation to that of half maximal cytotoxic concentration in human foreskin fibroblast (HFF) cells; assay type: functional
HFF [5] = experiment: Half-maximal cytotoxic concentration in human foreskin fibroblast (HFF) cells; assay type: functional
Summary of the method: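 Primary HFF cells seeded at 2.5 × 10^4/well in 96-well plates 24 h ahead. Exposed 7 d at 37 °C to drug in MEM/2% FBS, 1:5 serial dilutions, final 100 to 0.032 µg/mL.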

**Q.** `NC(=S)/N=N/c1c(O)[nH]c2ccccc12` was tested. Which EC50 (HFF [1]) did it give?
**A.** 14 µM

**Q.** What about the SI (HFF [2]) of the same compound?
**A.** >32

**Q.** What about the EC50 (HFF [3]) of the same compound?
**A.** 60 µM

**Q.** What about the SI (HFF [4]) of the same compound?
**A.** >7.6

**Q.** And the CC50 (HFF [5])?
**A.** > 454 µM

**Q.** What does the source list for `Nc1ccn(C[C@@H](CO)OCP(=O)(O)O)c(=O)n1.O.O` [CIDOFOVIR]?
**A.** EC50 (HFF [1]): 27 µM; SI (HFF [2]): >12; EC50 (HFF [3]): 38 µM; SI (HFF [4]): >8.3; CC50 (HFF [5]): > 317 µM

**Q.** For `CN1C(=O)/C(=N\NC(N)=S)c2ccccc21` [METHISAZONE], which EC50 (HFF [1]) is on record?
**A.** 3.3 µM

**Q.** And the SI (HFF [2])?
**A.** >129

**Q.** What about the EC50 (HFF [3]) of the same compound?
**A.** 14 µM

**Q.** What about the SI (HFF [4]) of the same compound?
**A.** >31

**Q.** What about the CC50 (HFF [5]) of the same compound?
**A.** > 427 µM
